M5 PAM: potentiates acetylcholine response at human M5 receptor; P08912; CHO-K1 hM5, Fluo-8 calcium, ACh EC20 PAM; 0% = ACh EC20, 100% = ACh EC100; activation, % at 3 µM; actives 0.3% (n = 360,000);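 active = activation above the run cutoff, the mean activation of all test compounds plus 3 SD, cut at about 18% in these data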
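System – CHO-K1 hM5 cells · Compound – 3 µM, single dose · Incubation – compound preincubation 140 s before EC20 acetylcholine addition · Technique – Fluo-8 calcium fluorescence · Measure – Max/basal fluorescence ratio as % of EC20–EC100 ACh window · Benchmarks – low control EC20 acetylcholine (0%), high control EC100 acetylcholine (100%) · Replication – singlicate, one well per test compound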
CHRM5 antagonist: CHRM5 antagonism in calcium assay. actives 0.59% (n = 360,000). inhibition, % at 3 µM. CHO-hM5 cells, Fluo-8 calcium fluorescence, ACh EC80;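 active = inhibition above a per-plate cutoff, the mean of that plate's test compounds plus 3 SD, cut at about 27% in these data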;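 note: 0% = acetylcholine EC80 with DMSO and 100% = DMSO without agonist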
CHRM5 agonist: agonists of human muscarinic M5 receptor (CHRM5). actives 0.19% (n = 360,000). P08912. activation, % at 3 µM. CHO-K1 hM5 cells, Fluo-8 calcium fluorescence; 0% DMSO wells, 100% maximal acetylcholine response. AID 624037;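 active = activation above the run's mean over test compounds plus 3 SD, cut at about 23% in these data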;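 note: signal is peak over basal fluorescence ratio across the kinetic read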
M1 antag: antagonists of human M1 muscarinic receptor | CHO-K1 hM1, Fluo-8 calcium fluorescence, ACh EC80 antagonist | inhibition, % at 3 µM | actives 1.3% (n = 360,000) | AID 588852;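 active = percent inhibition above its own plate's cutoff, namely the mean of that plate's compound wells plus 3 SD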;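 note: peak over basal fluorescence ratio during 140 s after agonist addition; 0% = ACh EC80 plus DMSO and 100% = DMSO alone without agonist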
Target sequence (P11229 whole entry, looked up): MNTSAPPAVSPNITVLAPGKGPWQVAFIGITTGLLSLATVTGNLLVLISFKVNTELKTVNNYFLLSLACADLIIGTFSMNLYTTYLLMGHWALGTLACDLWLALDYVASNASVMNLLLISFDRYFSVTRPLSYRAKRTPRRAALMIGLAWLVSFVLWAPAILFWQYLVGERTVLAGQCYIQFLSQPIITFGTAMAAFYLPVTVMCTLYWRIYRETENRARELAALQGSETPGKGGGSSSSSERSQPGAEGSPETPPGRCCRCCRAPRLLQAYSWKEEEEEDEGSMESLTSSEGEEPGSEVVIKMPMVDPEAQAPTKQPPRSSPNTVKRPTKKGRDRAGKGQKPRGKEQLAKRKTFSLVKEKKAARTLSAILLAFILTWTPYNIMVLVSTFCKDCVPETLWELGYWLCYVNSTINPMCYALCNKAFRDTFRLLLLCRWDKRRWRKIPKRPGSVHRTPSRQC
CHRM1 PAM: human CHRM1 positive allosteric modulation; CHO-K1 hM1, Fluo-8 calcium fluorescence, ACh EC20; 0% = ACh EC20, 100% = maximal ACh; AID 588819; actives 0.088% (n = 360,000); activation, % at 3 µM; in the data active = activation above about 19%, passing the limit was not always enough
M1 ag: agonists of human M1 muscarinic receptor | P11229 | CHO-K1 hM1, Fluo-8 calcium fluorescence, agonist mode; 0% DMSO, 100% acetylcholine EC100 | activation, % at 3 µM | actives 0.33% (n = 360,000) | AID 588814;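 active = activation above the run's mean compound activation plus 3 SD, cut at about 16% in these data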;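 note: peak over basal fluorescence ratio within a 140 s kinetic read after compound addition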
An asterisk follows results filed as active; x = no result given. The list is not random: actives were taken first. Their share in the collection is about 2%.

SMILES	M5 PAM	CHRM5 antagonist	CHRM5 agonist	M1 antag	CHRM1 PAM	M1 ag
COc1ccc(CNC(=O)COC(=O)CN2C(=O)C3CC=CCC3C2=O)cc1 (centres undefined)	3	-10	4	-24	26*	3
CCOC(=O)C1(C)CCN1C(=O)c1ccccc1Br (centres undefined)	-3	9	1	-10	7	-3
COc1ccc(/C=C/CN2CCC(CO)(Cc3ccccc3Cl)CC2)cc1	-18	9	-4	31*	-31	-9
CC12CCC3(CC1CCC1OC12)OCCO3 (centres undefined)	-8	12	-2	-13	3	-3
COc1ccc(NC(=O)Nc2ccc([N+](=O)[O-])cc2)cn1	-13	34*	8	23	-5	8
CC(C)Oc1cccc(C(=O)C2CCCN(C(=O)CCn3cnnn3)C2)c1 (centres undefined)	6	2	1	-12	8	-7
CN(C)[C@@H]1CCC[C@H]1OC(=O)C(c1ccccc1)c1ccccc1	-19	53*	-8	92*	-26	-7
CCCCCC(C)NC(=O)CN1C(=O)NC(C)(c2ccc3ccccc3c2)C1=O (centres undefined)	4	-10	0	-4	14	18*
COC(=O)c1ccc(CN2CCCC(CO)(Cc3ccccc3F)C2)cc1 (centres undefined)	0	-2	-12	26	-18	3
Cc1cc(C)nc(NC(=O)CSc2nc3ccccc3s2)n1	1	5	-3	-5	5	-6
CCOc1ccccc1CN1CCCC(C(=O)Nc2cccc(-n3cccn3)c2)C1 (centres undefined)	-7	3	-9	71*	-22	-2
OC(c1ccccc1)(c1nc(-c2cc3ccccc3o2)cs1)C(F)(F)F (centres undefined)	-14	9	-2	11	-8	-4
COc1cc(/C=C2/SC(=Nc3ccc(O)cc3)NC2=O)cc(OC)c1O	3	0	7	0	4	0
CCNC(=O)C1(C)CCCN(C(=O)c2cc(C)nn2C(C)(C)C)C1 (centres undefined)	-1	-4	1	-1	0	-2
COC(=O)c1oc2c(c1C)C1(CCC2)SCCS1	-8	5	-7	30*	-21	-6
CC1(C(=O)NCc2ccccc2)CSCC(=O)N1Cc1ccco1 (centres undefined)	0	-1	-2	x	x	x
CCCCCn1nc(C(=O)OCC(=O)c2c(N)n(C)c(=O)n(C)c2=O)c2ccccc2c1=O	6	10	3	-6	8	-1
COc1ccc(NCc2nnc(SCC(=O)c3ccc(OC)cc3)n2C)cc1	36*	33*	-2	-2	6	-6
CN(C)c1ccc(C2CC(=O)NC3=C2C(=O)CC(C)(C)C3)cc1 (centres undefined)	-7	7	-6	8	-7	-11
Cc1ccc(-n2ccnc2SCC(=O)c2c(N)n(C3CC3)c(=O)[nH]c2=O)cc1C	2	8	3	0	2	-4
COC(=O)CN1C(=O)Nc2ccc(C)cc2C1c1ccccc1 (centres undefined)	-1	7	-17	6	0	-7
COc1ccc(CCN2C(=O)CC(Sc3ncccc3C(=O)O)C2=O)cc1OC (centres undefined)	26*	-8	-2	-12	8	-5
COC(=O)c1ccc(CN2CCCC(C(=O)c3ccccc3OC)C2)cc1 (centres undefined)	5	-2	2	7	-6	27*
O=C(NCc1ccncc1)[C@@H]1CCCN1C(=O)[C@H]1CCCN1C(=O)c1cccc2ccccc12	-5	9	-1	x	x	x
CC(=O)c1c(C)[nH]c(C(=O)OCC(=O)Nc2cc(Cl)ccc2[N+](=O)[O-])c1C	-18	18	5	25*	-20	9
O=C1CSCc2nc3ccccc3n21	-5	-5	-3	-7	1	-2
COc1cc(C(C)=O)ccc1OCCCN1CCC(Cc2ccccc2)CC1	-13	9	-17	44*	-23	-1
COc1ccc(CN(C)C(=O)c2cc(-c3ccccc3)nc3ccc(C)cc23)c(OC)c1	-16	18	3	37*	-17	-3

High-throughput results: PubChem BioAssay, The Scripps Research Institute Molecular Screening Center
